From ChEMBL document CHEMBL4334542, “Antimalarial N 1,N 3-Dialkyldioxonaphthoimidazoliums: Synthesis, Biological Activity, and Structure-activity Relationships” (ACS Med Chem Lett, 2020)
Calls of active or inactive are those of the source. The calls are words filed in the database; no cut-off is given here.

Key:
[1] = tested on: Plasmodium falciparum; experiment: Antimalarial activity against asexual stage of Plasmodium falciparum Dd2 infected in erythrocytes assessed as reduction in parasite growth incubated for 48 hrs under hypoxic condition by Hoechst 33342 staining based flow cytometry; format: functional, organism-based; conditions: Dd2, 48 h
In short: (§1)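 Asexual Dd2 and 3D7 parasites in erythrocytes; DNA content of infected cells measured by Hoechst 33342 staining and FACS. IC50 is the concentration giving 50% of the net fluorescence of untreated control cultures; mean ± SD of n = 3 separate determinations.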

[2] = tested on: Plasmodium falciparum; experiment: Antimalarial activity against asexual stage of Plasmodium falciparum 3D7 infected in erythrocytes assessed as reduction in parasite growth incubated for 48 hrs under hypoxic condition by Hoechst 33342 staining based flow cytometry; format: functional, organism-based; conditions: 3D7, 48 h; in short: as §1
[3] = tested on: CHO-K1; experiment: Cytotoxicity against CHOK1 cells assessed as reduction in cell viability incubated for 48 hrs by CellTiter 96 aqueous one solution assay; format: cell-based; conditions: Cricetulus griseus, CHO-K1, 48 h
In short: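 Cell growth measured by a tetrazolium dye assay. IC50 is the concentration reducing growth by 50% relative to untreated cultures; mean ± SD of n = 3 separate determinations.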

[4] = tested on: Plasmodium falciparum; experiment: Antimalarial activity against asexual stage of Plasmodium falciparum NF54 assessed as reduction in parasite growth incubated for 96 hrs by SYBR Green I dye-based fluorescence assay; format: functional, organism-based; conditions: NF54, 96 h
In short: (§2)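 Asexual NF54, K1 and W2 parasites; proliferation read as SYBR Green I fluorescence. IC50 is the concentration giving 50% of the net SYBR Green I fluorescence of untreated control cultures; mean ± SEM of n = 3 independent biological replicates.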

[5] = tested on: Plasmodium falciparum; experiment: Antimalarial activity against asexual stage of Plasmodium falciparum K1 assessed as reduction in parasite growth incubated for 96 hrs by SYBR Green I dye-based fluorescence assay; format: functional, organism-based; conditions: K1, 96 h; in short: as §2
[6] = tested on: Plasmodium falciparum; experiment: Antimalarial activity against asexual stage of Plasmodium falciparum W2 assessed as reduction in parasite growth incubated for 96 hrs by SYBR Green I dye-based fluorescence assay; format: functional, organism-based; conditions: W2, 96 h
[7] = tested on: Plasmodium falciparum; experiment: Antimalarial activity against Plasmodium falciparum NF54 early gametocytes transfected with luciferase gene incubated for 48 hrs by luciferase reporter gene assay; format: functional, organism-based; conditions: NF54, 48 h
In short: (§3)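 Gametocytes of NF54-Pfs16-GFP-Luc, early (>95% stage II/III) or late (>90% stage IV/V); luciferase read-out. IC50 is the concentration giving 50% reduction of luminescence; mean ± SEM of n = 3 independent biological replicates.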

[8] = tested on: Plasmodium falciparum; experiment: Antimalarial activity against Plasmodium falciparum NF54 late gametocytes transfected with luciferase gene incubated for 48 hrs by luciferase reporter gene assay; format: functional, organism-based; conditions: NF54, 48 h; in short: as §3
[9] = Solubility of compound at pH 7.4 measured after 24 hrs; format: physicochemical; conditions: buffer
In short: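 Water solubility measured at pH 7.4.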

[10] = Effective permeability of compound at pH 7.4 measured after 16 hrs PAMPA; format: ADME; conditions: pH 7.4, 16 h
[11] = Stability in rat liver microsomes incubated for 45 mins in presence of NADPH by chromatographic analysis; format: ADME, Microsome; conditions: 0.75 h
[12] = Half life in C57BL/6 mouse at 2 mg/kg, iv measured upto 24 hrs by LCMS analysis; format: ADME, organism-based; conditions: in vivo
[13] = Volume of distribution in C57BL/6 mouse at 2 mg/kg, iv measured upto 24 hrs by LCMS analysis; format: ADME, organism-based; conditions: in vivo
[14] = AUC (0 to last) at steady state in C57BL/6 mouse at 2 mg/kg, iv measured upto […] by LCMS analysis; format: ADME, organism-based; design: dose 2 mg/kg, time 0 - last, route intravenous; conditions: in vivo
[15] = Half life in C57BL/6 mouse at 20 mg/kg, po measured upto 24 hrs by LCMS analysis; format: ADME, organism-based; conditions: in vivo
[16] = Cmax in C57BL/6 mouse at 20 mg/kg, po measured upto 24 hrs by LCMS analysis; format: ADME, organism-based; design: dose 20 mg/kg, route oral; conditions: in vivo
[17] = Tmax in C57BL/6 mouse at 20 mg/kg, po measured upto 24 hrs by LCMS analysis; format: ADME, organism-based; conditions: in vivo
[18] = AUC (0 to last) in C57BL/6 mouse at 20 mg/kg, po measured upto 24 hrs by LCMS analysis; format: ADME, organism-based; design: dose 20 mg/kg, time 0 - last, route oral; conditions: in vivo
[19] = Oral bioavailability in C57BL/6 mouse at 20 mg/kg measured upto 24 hrs by LCMS analysis; format: ADME, organism-based; conditions: in vivo
[20] = Toxicity in C57BL/6 mouse assessed as distress effect at 20 mg/kg, po observed upto 24 hrs; format: organism-based; conditions: in vivo
In short: (§4)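 Male C57BL6 mice given one dose, 2 mg/kg iv or 20 mg/kg oral (n=3 per route), checked for signs of distress 24 h after dosing.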

[21] = Toxicity in C57BL/6 mouse assessed as distress effect at 2 mg/kg, iv observed upto 24 hrs; format: organism-based; conditions: in vivo; in short: as §4
[22] = tested on: Plasmodium falciparum; experiment: Antimalarial activity against Plasmodium falciparum 3D7 infected in orally dosed NOD-SCID IL-2Ry deficient mouse assessed as reduction in parasitemia administered on day 3 to 6 and measured on day 7 by TER-119-PE and SYTO-19 dye based flow cytometry; format: functional; conditions: 3D7, po
In short: (§5)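 Humanized mouse infected with P. falciparum Pf3D7 0087/N9; oral dosing on Days 3–6 at 5 dose levels spanning 1–50 mg/kg. Parasitemia measured each treatment day and on Day 7. ED90 from non-linear fit of log Day-7 parasitemia against oral dose, relative to untreated controls.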

[23] = tested on: Plasmodium falciparum; experiment: Antimalarial activity against Plasmodium falciparum NF54 incubated for 48 hrs by [3H]-hypoxanthine incorporation assay; format: functional, organism-based
[24] = tested on: Plasmodium falciparum; experiment: Antimalarial activity against Plasmodium falciparum K1 incubated for 48 hrs by [3H]-hypoxanthine incorporation assay; format: functional, organism-based
[25] = tested on: Plasmodium falciparum; experiment: Antimalarial activity against Plasmodium falciparum TM90C2B incubated for 48 hrs by [3H]-hypoxanthine incorporation assay; format: functional, organism-based
[26] = Toxicity in C57BL/6 mouse at 20 mg/kg, po; format: organism-based; conditions: in vivo; in short: as §4
[27] = Toxicity in C57BL/6 mouse at 2 mg/kg, iv; format: organism-based; conditions: in vivo; in short: as §4
[28] = Time at which plasma concentration stays above in vitro IC50 for asexual stage of Plasmodium falciparum 3D7 infected in erythrocytes in C57BL/6 mouse at 20 mg/kg, po; format: ADME, organism-based; conditions: in vivo
[29] = tested on: Plasmodium falciparum; experiment: Antimalarial activity against Plasmodium falciparum 3D7 infected in NOD-SCID IL-2Ry deficient mouse assessed as reduction in parasitemia at 50 mg/kg, po administered on day 3 to 6 and measured on day 7 by TER-119-PE and SYTO-19 dye based flow cytometry; format: functional, organism-based; in short: as §5
[30] = Redox cycling activity of the compound […] measured after 45 mins by phenol red reagent based horseradish peroxidase coupled assay
In short: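 Redox cycling EC50 determined by the phenol red horseradish peroxidase assay.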

For `Cc1n(C(C)C)c2c([n+]1C(C)C)C(=O)c1ccccc1C2=O.[Br-]`, the IC50 [1] was 4.7 nM, the IC50 [2] was 6.5 nM and the IC50 [3] was 56700 nM. It also gave an IC50 [4] of 1.43 nM, an IC50 [5] of 2.5 nM and an IC50 [6] of 2.18 nM. The IC50 [7] was 72 nM, the IC50 [8] was 653 nM and the solubility at 24 h [9] was > 100 µM. For the same compound, the Peff [10] was “Impermeable”, the Stability [11] was “Stable” and the half-life [12] was 1.4 h. For the same compound, the Vd [13] was 8.3 L/kg, the AUClast [14] was 130 µmol·min/L and the half-life [15] was 11.3 h. The Cmax [16] was 337 nM, the Tmax [17] was 2 h and the AUClast [18] was 69 µmol·min/L. The bioavailability [19] was 5%, the Activity [20] was “Non-Toxic” and the Activity [21] was “Non-Toxic”. The ED90 [22] was 34 mg/kg, the IC50 [23] was 1 nM and the IC50 [24] was 1.9 nM. The IC50 [25] was 1.6 nM, the Activity [26] was “Non-Toxic” and the Activity [27] was “Non-Toxic”. For the same compound, the Time [28] was 24 h, the Activity [29] was “inactive” and the Activity [30] was “Active”.
